According to ChEMBL document CHEMBL3769305, “Glucose-functionalized amino-OPEs as biocompatible photosensitizers in PDT” (Eur J Med Chem, 2016):
Active and inactive are the calls of the source. No cut-off for these calls is given here.

How the values were obtained:
[1] = system: HeLa; experiment: Induction of cell morphological changes in human HeLa cells assessed as deep deformation of cell membrane at LD90 after 24 hrs by Hoechst 33258 staining-based phase contrast microscopy in presence of 1 to 2 J/Cm'2 UVA light; format: functional
[2] = Dark toxicity against human Hep2 cells assessed as cell survival at 3 uM incubated for 6 hrs measured after 24 hrs by MTT assay; format: cell-based, HEp-2; details: read-out: Survival
Procedure, shortened: (§1)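 Cells (HaCaT and HeLa in DMEM, HEp-2 in RPMI, each with 10% FBS, at 37 °C and 5% CO2) were treated at 60–70% confluence. The compound was added from a 10^-3 M DMSO stock in medium with 1% FBS (final DMSO <0.5%) at 3·10^-6 to 2.5·10^-5 M and kept in the dark (6 h per table footnote, 18 h per methods). After 24 h, MTT at 50 µg/mL for 4 h, read at 542 nm as % of control OD.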

[3] = system: HEp-2; experiment: Induction of apoptotic morphological changes in human Hep2 cells at LD50 after 24 hrs by Hoechst 33258 staining-based fluorescence microscopy in presence of UVA light; format: functional, cell-based
[4] = system: HaCaT; experiment: Induction of cell morphological changes in human HaCaT cells assessed as appearance of necrotic cells with loss of membrane integrity at 3 to 5 uM after 24 hrs by Hoechst 33258 staining-based phase contrast microscopy in presence of UVA light
[5] = system: HaCaT; experiment: Drug uptake in human HaCaT cells at 1 uM after 6 hrs by fluorescence microscopy; format: ADME, cell-based
Procedure, shortened: (§2)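 Cells on glass coverslips at 60–70% confluence were exposed to 1×10^-6 M compound in medium with 1% FBS (DMSO <0.5%) for 6 h at 37 °C. After two PBS washes they were imaged live under UV excitation (365 nm), with blue excitation (460–490 nm) also used. Untreated cells served as autofluorescence controls.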

[6] = system: HEp-2; experiment: Induction of cell morphological changes in human Hep2 cells assessed as cytoplasmic retraction at 3 to 5 uM after 24 hrs by Hoechst 33258 staining-based phase contrast microscopy in presence of UVA light; format: functional
[7] = system: HeLa; experiment: Drug uptake in human HeLa cells at 1 uM after 6 hrs by fluorescence microscopy; format: ADME, cell-based; procedure, shortened: as §2
[8] = system: HEp-2; experiment: Induction of apoptosis in human Hep2 cells at LD50 after 24 hrs by acridine orange/ethidium bromide staining-based assay in presence of 0.25 to 0.5 J/cm'2 UVA light; format: functional, cell-based
[9] = system: HEp-2; experiment: Induction of morphological changes in human Hep2 cells assessed as nuclear retraction at LD50 after 24 hrs by Hoechst 33258 staining-based fluorescence microscopy in presence of UVA light; format: functional, cell-based
[10] = system: HeLa; experiment: Induction of cell morphological changes in human HeLa cells assessed as cytoplasmic retraction at 3 to 5 uM after 24 hrs by Hoechst 33258 staining-based phase contrast microscopy in presence of UVA light; format: functional
[11] = system: HeLa; experiment: Induction of cell morphological changes in human HeLa cells assessed as cell detachment from substrate at 3 to 5 uM after 24 hrs by Hoechst 33258 staining-based phase contrast microscopy in presence of UVA light; format: functional
[12] = system: HaCaT; experiment: Induction of cell morphological changes in human HaCaT cells assessed as cytoplasmic retraction at 3 to 5 uM after 24 hrs by Hoechst 33258 staining-based phase contrast microscopy in presence of UVA light
[13] = system: HeLa; experiment: Phototoxicity against human HeLa cells assessed as cell lethality at 3 to 250 uM incubated for 6 hrs followed by UV irradiation at 1 J/cm'2 measured after 24 hrs by MTT assay; format: functional
Procedure, shortened: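 Cultures at 60–70% confluence were loaded with the photosensitizer for 6 h in medium with 1% FBS and <0.5% DMSO. Medium was then replaced and cells were irradiated with UVA (300–400 nm, 15.9 W/m² at 10 cm), then washed and kept in complete medium for 24 h. Survival was read by MTT (50 µg/mL, 4 h, 542 nm) as % of untreated control OD.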

[14] = Drug uptake in endoplasmic reticulum of human HeLa cells at 1 uM after 6 hrs by ER-tracker dye-based fluorescence microscopy; format: ADME, cell-based
Procedure, shortened: (§3)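 Cells grown on glass coverslips were incubated with 1×10^-6 M photosensitizer for 6 h at 37 °C, washed twice in PBS and imaged live by fluorescence microscopy. Organelle probes (ER-Tracker, ex 374/em 430 nm; NBD-Golgi, ex 466/em 536 nm) were applied for 30 min at the supplier's concentrations, and their patterns were compared with the compound signal.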

[15] = Drug uptake in endoplasmic reticulum of human HaCaT cells at 1 uM after 6 hrs by ER-tracker dye-based fluorescence microscopy; format: ADME, cell-based; procedure, shortened: as §3
[16] = Induction of microtubule disruption in human HeLa cells assessed as abnormality in chromosome distribution at LD50 after 24 hrs by immunofluorescence assay in presence of UVA light; format: cell-based
[17] = system: HaCaT; experiment: Induction of cell morphological changes in human HaCaT cells assessed as cell elongation at 3 to 5 uM after 24 hrs by Hoechst 33258 staining-based phase contrast microscopy in presence of UVA light
[18] = system: HaCaT; experiment: Phototoxicity against human HaCaT cells assessed as appearance of rounded cells at LD50 after 24 hrs by acridine orange/ethidium bromide staining-based assay in presence of 0.25 to 0.5 J/cm'2 UVA light; format: cell-based
Procedure, shortened: (§4)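 Cells (HaCaT, HeLa in DMEM; HEp-2 in RPMI; 10% FBS) at 60–70% confluence were incubated 6 h with 3·10^-6 M photosensitizer (DMSO stock diluted in medium with 1% FBS, final DMSO <0.5%). Medium was replaced and cells were given 0.25 J/cm² UVA (300–400 nm). 24 h later, cells were stained live with 50 µg/ml AO plus 50 µg/ml EtBr in PBS. Within 15 min, 200 cells per condition were scored as living, rounded, apoptotic or necrotic.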

[19] = system: HEp-2; experiment: Induction of necrosis in human Hep2 cells at LD50 after 24 hrs by acridine orange/ethidium bromide staining-based assay in presence of 0.25 to 0.5 J/cm'2 UVA light; format: functional, cell-based; procedure, shortened: as §4
[20] = system: HeLa; experiment: Induction of necrosis in human HeLa cells at LD50 after 24 hrs by acridine orange/ethidium bromide staining-based assay in presence of 0.25 to 0.5 J/cm'2 UVA light; format: functional, cell-based
[21] = Dark toxicity against human HaCaT cells assessed as cell survival at 10 uM incubated for 6 hrs measured after 24 hrs by MTT assay; format: cell-based; details: read-out: Survival; procedure, shortened: as §1
[22] = system: HEp-2; experiment: Induction of microtubule disruption in human Hep2 cells assessed as increase in altered metaphase at LD50 after 24 hrs by immunofluorescence assay in presence of UVA light; format: cell-based
[23] = system: HEp-2; experiment: Induction of microtubule disruption in human Hep2 cells assessed as increase in mitotic index at LD50 after 24 hrs by immunofluorescence assay in presence of UVA light; format: cell-based
[24] = Dark toxicity against human HaCaT cells assessed as cell survival at 5 uM incubated for 6 hrs measured after 24 hrs by MTT assay; format: cell-based; details: read-out: Survival; procedure, shortened: as §1
[25] = Induction of microtubule disruption in human HaCaT cells assessed as increase in altered metaphase at LD50 after 24 hrs by immunofluorescence assay in presence of UVA light; format: cell-based

Row | SMILES | Activity [1] | viability at 6 h, 3 µM [2] [%] | Activity [3] | Activity [4] | Drug uptake [5] | Activity [6] | Drug uptake [7] | Activity [8] | Activity [9] | Activity [10] | Activity [11] | Activity [12] | mortality [13] [%] | Drug uptake [14] | Drug uptake [15] | Activity [16] | Activity [17] | Activity [18] | Activity [19] | Activity [20] | other results
1 | COc1cc(C#Cc2ccc(C#CCO[C@@H]3O[C@H](CO)[C@@H](O)[C@H](O)[C@H]3O)cc2N(C)C)c(OC)cc1C#Cc1ccc(C#CCO[C@@H]2O[C@H](CO)[C@@H](O)[C@H](O)[C@H]2O)cc1N(C)C | Active | 97.7 | Active | Toxic | Active | Active | Active | Active | Active | Active | Active | Toxic | >50 | Active | Active | Active | Toxic | Toxic | Active | Active | viability at 6 h, 10 µM [21]: 70.2%; Activity [22]: Active; Activity [23]: Active; viability at 6 h, 5 µM [24]: 90.9%; Activity [25]: Non-toxic
2 | COc1cc(C#Cc2ccc(C#Cc3cc(OC)c(C#CCO[C@@H]4O[C@H](CO)[C@@H](O)[C@H](O)[C@H]4O)cc3OC)c(N(C)C)c2)c(OC)cc1C#CCO[C@@H]1O[C@H](CO)[C@@H](O)[C@H](O)[C@H]1O | Active | 97.2 | Active | Toxic | Active | Active | Active | Active | Active | Active | Active | Toxic | >50 | Active | Active | Active | Toxic | Toxic | Active | Active | viability at 6 h, 10 µM [21]: 71.5%; Activity [22]: Active; Activity [23]: Active; viability at 6 h, 5 µM [24]: 91.4%; Activity [25]: Non-toxic
